Reference: ChEMBL document CHEMBL1629545, “A morpholino oligomer targeting highly conserved internal ribosome entry site sequence is able to inhibit multiple species of picornavirus” (Antimicrob Agents Chemother, 2008)
The source made the active and inactive calls. The rule behind the calls is not given here.

Assays:
HeLa [1] = test: Cytotoxicity against human HeLa cells at 10 uM by MTS assay; assay type: cell-based
Summary of the method: (§1)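 HeLa cells at ~80% confluence, uninfected, exposed to 1–100 μM PPMO or water (mock) in serum-free DMEM-F-12 (1:1) for 24 h. MTS reagent was added for 4 h and absorbance read at 492 nm. Viability was expressed as percent of water-treated cells (set to 100%), averaged over 12 wells.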

HeLa [2] = test: Cytotoxicity against human HeLa cells 10 uM after 24 hrs by MTS assay; assay type: cell-based; summary of the method: as §1
Poliovirus 1 = test: Antiviral activity against Human poliovirus type 1 infected in Human HeLa cell assessed as inhibition of translation at 10 ug/ml by luciferase reporter gene assay; assay type: functional, organism-based
Summary of the method: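 In-cell translation control: HeLa cells electroporated with 20 μg PV1-Luc replicon RNA were placed in medium with 10 μg/ml puromycin at 37°C in 5% CO2. Luciferase in lysates was read by luminometer at hourly time points after transfection. Two experiments were averaged.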

SK-N-MC = test: Cytotoxicity against human SK-N-MC cell at 10 uM after 24 hrs by MTS assay; assay type: cell-based
Vero = test: Cytotoxicity against African green monkey Vero cells at 10 uM after 24 hrs by MTS assay; assay type: cell-based; conditions: chlorocebus sabaeus

Structure (SMILES)	Activity (HeLa [1])	Activity (HeLa [2])	Activity (Poliovirus 1)	Activity (SK-N-MC)	Activity (Vero)
Cc1cn([C@H]2CN(P(=O)(OC[C@@H]3CN(P(=O)(OC[C@@H]4CN(P(=O)(OC[C@@H]5CN(P(=O)(OC[C@@H]6CN(P(=O)(OC[C@@H]7CN(P(=O)(OC[C@@H]8CN(P(=O)(OC[C@@H]9CN(P(=O)(OC[C@@H]%10CN(P(=O)(OC[C@@H]%11CN(P(=O)(OC[C@@H]%12CN(P(=O)(OC[C@@H]%13CN(P(=O)(OC[C@@H]%14CN(P(=O)(OC[C@@H]%15CN(P(=O)(OC[C@@H]%16CN(P(=O)(OC[C@@H]%17CN(P(=O)(OC[C@@H]%18CN(P(=O)(OC[C@@H]%19CNC[C@H](n%20cnc%21c(=O)[nH]c(N)nc%21%20)O%19)N(C)C)C[C@H](n%19ccc(N)nc%19=O)O%18)N(C)C)C[C@H](n%18cnc%19c(N)ncnc%19%18)O%17)N(C)C)C[C@H](n%17cc(C)c(=O)[nH]c%17=O)O%16)N(C)C)C[C@H](n%16cc(C)c(=O)[nH]c%16=O)O%15)N(C)C)C[C@H](n%15cnc%16c(=O)[nH]c(N)nc%16%15)O%14)N(C)C)C[C@H](n%14ccc(N)nc%14=O)O%13)N(C)C)C[C@H](n%13cnc%14c(=O)[nH]c(N)nc%14%13)O%12)N(C)C)C[C@H](n%12ccc(N)nc%12=O)O%11)N(C)C)C[C@H](n%11cnc%12c(=O)[nH]c(N)nc%12%11)O%10)N(C)C)C[C@H](n%10cc(C)c(=O)[nH]c%10=O)O9)N(C)C)C[C@H](n9cc(C)c(=O)[nH]c9=O)O8)N(C)C)C[C@H](n8ccc(N)nc8=O)O7)N(C)C)C[C@H](n7cnc8c(N)ncnc87)O6)N(C)C)C[C@H](n6cnc7c(=O)[nH]c(N)nc76)O5)N(C)C)C[C@H](n5cnc6c(=O)[nH]c(N)nc65)O4)N(C)C)C[C@H](n4ccc(N)nc4=O)O3)N(C)C)C[C@@H](COP(=O)(N(C)C)N3C[C@@H](COP(=O)(N(C)C)N4C[C@@H](COP(=O)(N(C)C)N5CCN(C(=O)CCNC(=O)CCCCCNC(=O)[C@H](CCCNC(=N)N)NC(=O)CCCCCNC(=O)[C@H](CCCNC(=N)N)NC(=O)[C@H](CCCNC(=N)N)NC(=O)CCCCCNC(=O)[C@H](CCCNC(=N)N)NC(=O)[C@H](CCCNC(=N)N)NC(=O)CCCCCNC(=O)[C@H](CCCNC(=N)N)NC(=O)[C@H](CCCNC(=N)N)NC(=O)CCCCCNC(=O)[C@@H](N)CCCNC(=N)N)CC5)O[C@@H](n5ccc(N)nc5=O)C4)O[C@@H](n4ccc(N)nc4=O)C3)O2)c(=O)[nH]c1=O (stereo partly specified)	Non-toxic	Toxic	inactive	Non-toxic	Non-toxic
Cc1cn([C@H]2CN(P(=O)(OC[C@@H]3CN(P(=O)(OC[C@@H]4CN(P(=O)(OC[C@@H]5CN(P(=O)(OC[C@@H]6CN(P(=O)(OC[C@@H]7CN(P(=O)(OC[C@@H]8CN(P(=O)(OC[C@@H]9CN(P(=O)(OC[C@@H]%10CN(P(=O)(OC[C@@H]%11CN(P(=O)(OC[C@@H]%12CN(P(=O)(OC[C@@H]%13CN(P(=O)(OC[C@@H]%14CN(P(=O)(OC[C@@H]%15CNC[C@H](n%16cnc%17c(=O)[nH]c(N)nc%17%16)O%15)N(C)C)C[C@H](n%15cc(C)c(=O)[nH]c%15=O)O%14)N(C)C)C[C@H](n%14cc(C)c(=O)[nH]c%14=O)O%13)N(C)C)C[C@H](n%13cnc%14c(N)ncnc%14%13)O%12)N(C)C)C[C@H](n%12cnc%13c(N)ncnc%13%12)O%11)N(C)C)C[C@H](n%11ccc(N)nc%11=O)O%10)N(C)C)C[C@H](n%10cnc%11c(N)ncnc%11%10)O9)N(C)C)C[C@H](n9cc(C)c(=O)[nH]c9=O)O8)N(C)C)C[C@H](n8cnc9c(N)ncnc98)O7)N(C)C)C[C@H](n7cnc8c(=O)[nH]c(N)nc87)O6)N(C)C)C[C@H](n6cc(C)c(=O)[nH]c6=O)O5)N(C)C)C[C@H](n5cnc6c(N)ncnc65)O4)N(C)C)C[C@H](n4cc(C)c(=O)[nH]c4=O)O3)N(C)C)C[C@@H](COP(=O)(N(C)C)N3C[C@@H](COP(=O)(N(C)C)N4C[C@@H](COP(=O)(N(C)C)N5C[C@@H](COP(=O)(N(C)C)N6C[C@@H](COP(=O)(N(C)C)N7C[C@@H](COP(=O)(N(C)C)N8C[C@@H](COP(=O)(N(C)C)N9C[C@@H](COP(=O)(N(C)C)N%10CCN(C(=O)CCNC(=O)CCCCCNC(=O)[C@H](CCCNC(=N)N)NC(=O)CCCCCNC(=O)[C@H](CCCNC(=N)N)NC(=O)[C@H](CCCNC(=N)N)NC(=O)CCCCCNC(=O)[C@H](CCCNC(=N)N)NC(=O)[C@H](CCCNC(=N)N)NC(=O)CCCCCNC(=O)[C@H](CCCNC(=N)N)NC(=O)[C@H](CCCNC(=N)N)NC(=O)CCCCCNC(=O)[C@@H](N)CCCNC(=N)N)CC%10)O[C@@H](n%10cnc%11c(=O)[nH]c(N)nc%11%10)C9)O[C@@H](n9ccc(N)nc9=O)C8)O[C@@H](n8cnc9c(N)ncnc98)C7)O[C@@H](n7ccc(N)nc7=O)C6)O[C@@H](n6ccc(N)nc6=O)C5)O[C@@H](n5ccc(N)nc5=O)C4)O[C@@H](n4cnc5c(N)ncnc54)C3)O2)c(=O)[nH]c1=O (stereo partly specified)	Non-toxic	Toxic	inactive	Non-toxic	Non-toxic
Cc1cn([C@H]2CNC[C@@H](COP(=O)(N(C)C)N3C[C@@H](COP(=O)(N(C)C)N4C[C@@H](COP(=O)(N(C)C)N5C[C@@H](COP(=O)(N(C)C)N6C[C@@H](COP(=O)(N(C)C)N7C[C@@H](COP(=O)(N(C)C)N8C[C@@H](COP(=O)(N(C)C)N9C[C@@H](COP(=O)(N(C)C)N%10C[C@@H](COP(=O)(N(C)C)N%11C[C@@H](COP(=O)(N(C)C)N%12C[C@@H](COP(=O)(N(C)C)N%13C[C@@H](COP(=O)(N(C)C)N%14C[C@@H](COP(=O)(N(C)C)N%15C[C@@H](COP(=O)(N(C)C)N%16C[C@@H](COP(=O)(N(C)C)N%17C[C@@H](COP(=O)(N(C)C)N%18C[C@@H](COP(=O)(N(C)C)N%19C[C@@H](COP(=O)(N(C)C)N%20C[C@@H](COP(=O)(N(C)C)N%21C[C@@H](COP(=O)(N(C)C)N%22C[C@@H](COP(=O)(N(C)C)N%23CCN(C(=O)CCNC(=O)CCCCCNC(=O)[C@H](CCCNC(=N)N)NC(=O)CCCCCNC(=O)[C@H](CCCNC(=N)N)NC(=O)[C@H](CCCNC(=N)N)NC(=O)CCCCCNC(=O)[C@H](CCCNC(=N)N)NC(=O)[C@H](CCCNC(=N)N)NC(=O)CCCCCNC(=O)[C@H](CCCNC(=N)N)NC(=O)[C@H](CCCNC(=N)N)NC(=O)CCCCCNC(=O)[C@@H](N)CCCNC(=N)N)CC%23)O[C@@H](n%23cc(C)c(=O)[nH]c%23=O)C%22)O[C@@H](n%22cnc%23c(N)ncnc%23%22)C%21)O[C@@H](n%21ccc(N)nc%21=O)C%20)O[C@@H](n%20cnc%21c(=O)[nH]c(N)nc%21%20)C%19)O[C@@H](n%19cnc%20c(=O)[nH]c(N)nc%20%19)C%18)O[C@@H](n%18cc(C)c(=O)[nH]c%18=O)C%17)O[C@@H](n%17cnc%18c(=O)[nH]c(N)nc%18%17)C%16)O[C@@H](n%16cc(C)c(=O)[nH]c%16=O)C%15)O[C@@H](n%15cc(C)c(=O)[nH]c%15=O)C%14)O[C@@H](n%14cc(C)c(=O)[nH]c%14=O)C%13)O[C@@H](n%13cnc%14c(=O)[nH]c(N)nc%14%13)C%12)O[C@@H](n%12ccc(N)nc%12=O)C%11)O[C@@H](n%11cc(C)c(=O)[nH]c%11=O)C%10)O[C@@H](n%10ccc(N)nc%10=O)C9)O[C@@H](n9cc(C)c(=O)[nH]c9=O)C8)O[C@@H](n8cc(C)c(=O)[nH]c8=O)C7)O[C@@H](n7cnc8c(=O)[nH]c(N)nc87)C6)O[C@@H](n6cnc7c(N)ncnc76)C5)O[C@@H](n5cnc6c(N)ncnc65)C4)O[C@@H](n4ccc(N)nc4=O)C3)O2)c(=O)[nH]c1=O (stereo partly specified)	Non-toxic	Toxic	inactive	Non-toxic	Non-toxic
COc1ccc(C[C@H](N)C(=O)N[C@H]2[C@@H](O)[C@H](n3cnc4c(N(C)C)ncnc43)O[C@@H]2CO)cc1	–	–	Active	–	–
